Data on one compound can be found in ChEMBL document CHEMBL4196123, “Discovery of an Orally Bioavailable Dual PI3K/mTOR Inhibitor Based on Sulfonyl-Substituted Morpholinopyrimidines” (ACS Med Chem Lett, 2018).

Data set [1] can be described thus: Intrinsic clearance in mouse liver microsomes at […] pretreated up to 45 mins followed by NADPH addition and measured by LC-MS/MS analysis. It is filed as ADME, microsome. The conditions noted are these: read-out: CLH.
The target in data set [2] is Phosphatidylinositol 4,5-bisphosphate 3-kinase catalytic subunit alpha isoform (Homo sapiens, UniProt P42336, H1047R). Put plainly: Inhibition of p110alpha H1047R mutant (unknown origin).
Data set [3] has as its target PI3-kinase p110-alpha/p85-alpha (Homo sapiens, UniProt P42336, E545K). Put plainly: Inhibition of recombinant human His-tagged p85alpha/p110alpha E545K mutant expressed in insect cells.
Data set [4] is described as follows: Tmax in CD1 mouse at 10 mg/kg, po administered via gavage by LC-MS/MS analysis. It is filed as ADME, organism-based. To be noted: in vivo.
For data set [5], the target named is T1, Cytochrome P450 3A4 (Homo sapiens, UniProt P08684). Put plainly: Inhibition of CYP3A4 in human liver microsomes using testosterone as substrate pretreated for 5 mins followed by NADPH addition and measured after 5 mins by LC-MS analysis. The data set is classed as ADME.
The next data set relates to Mus musculus. Nature of the data set: Toxicity in Balb/c nu/nu mouse xenografted with human HT-29 cells harboring PIK3CA P449T mutant assessed as body weight loss at 7.5 mg/kg, po administered daily via gavage for 27 days relative to control. It is filed as organism-based. To be noted: in vivo, 648 h. The method, boiled down: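 Balb/c nu/nu mice with HT-29 xenografts (mean tumor about 240 mm³) received daily oral gavage for 27 days. Body weight change was measured and plotted over time. Mean ± SEM, n = 6.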

Data set [6] deals with Voltage-gated inwardly rectifying potassium channel KCNH2 (Homo sapiens, UniProt Q12809). Put plainly: Inhibition of recombinant human ERG expressed in CHO cells by automated whole cell patch clamp Qpatch method. The data set is classed as cell-based.
In data set [7] the target is PI3-kinase p110-alpha/p85-alpha (Homo sapiens, UniProt P42336). Put plainly: Inhibition of recombinant human full length N-terminal His-tagged p110alpha/p85alpha expressed in baculovirus expression system using PIP2 as substrate measured after 1 hr by Alexa633 Tracer-based fluorescence polarization assay. The method, boiled down:
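PI3Kα enzyme inhibition; IC50 is the mean of duplicate measurements.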

Data set [8] addresses T1, Cytochrome P450 3A4. Put plainly: Inhibition of CYP3A4 in human liver microsomes using midazolam as substrate pretreated for 5 mins followed by NADPH addition and measured after 5 mins by LC-MS analysis. The data set is classed as ADME.

T1 sequence (P08684 whole entry): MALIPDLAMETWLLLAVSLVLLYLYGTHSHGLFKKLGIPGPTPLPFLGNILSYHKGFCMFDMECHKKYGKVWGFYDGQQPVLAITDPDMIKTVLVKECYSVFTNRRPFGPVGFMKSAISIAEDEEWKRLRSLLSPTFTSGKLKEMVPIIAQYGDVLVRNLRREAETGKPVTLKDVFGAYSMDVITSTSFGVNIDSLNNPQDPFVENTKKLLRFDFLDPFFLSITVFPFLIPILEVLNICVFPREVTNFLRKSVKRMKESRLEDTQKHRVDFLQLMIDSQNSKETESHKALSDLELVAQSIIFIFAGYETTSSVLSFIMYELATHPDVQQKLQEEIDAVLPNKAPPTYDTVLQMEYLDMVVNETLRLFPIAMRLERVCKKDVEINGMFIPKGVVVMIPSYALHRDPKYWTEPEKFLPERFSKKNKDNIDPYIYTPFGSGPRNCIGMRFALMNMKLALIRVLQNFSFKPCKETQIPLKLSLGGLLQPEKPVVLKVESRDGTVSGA
Phosphatidylinositol 4,5-bisphosphate 3-kinase catalytic subunit alpha isoform, sequence (P42336 whole entry H1047R, canonical isoform): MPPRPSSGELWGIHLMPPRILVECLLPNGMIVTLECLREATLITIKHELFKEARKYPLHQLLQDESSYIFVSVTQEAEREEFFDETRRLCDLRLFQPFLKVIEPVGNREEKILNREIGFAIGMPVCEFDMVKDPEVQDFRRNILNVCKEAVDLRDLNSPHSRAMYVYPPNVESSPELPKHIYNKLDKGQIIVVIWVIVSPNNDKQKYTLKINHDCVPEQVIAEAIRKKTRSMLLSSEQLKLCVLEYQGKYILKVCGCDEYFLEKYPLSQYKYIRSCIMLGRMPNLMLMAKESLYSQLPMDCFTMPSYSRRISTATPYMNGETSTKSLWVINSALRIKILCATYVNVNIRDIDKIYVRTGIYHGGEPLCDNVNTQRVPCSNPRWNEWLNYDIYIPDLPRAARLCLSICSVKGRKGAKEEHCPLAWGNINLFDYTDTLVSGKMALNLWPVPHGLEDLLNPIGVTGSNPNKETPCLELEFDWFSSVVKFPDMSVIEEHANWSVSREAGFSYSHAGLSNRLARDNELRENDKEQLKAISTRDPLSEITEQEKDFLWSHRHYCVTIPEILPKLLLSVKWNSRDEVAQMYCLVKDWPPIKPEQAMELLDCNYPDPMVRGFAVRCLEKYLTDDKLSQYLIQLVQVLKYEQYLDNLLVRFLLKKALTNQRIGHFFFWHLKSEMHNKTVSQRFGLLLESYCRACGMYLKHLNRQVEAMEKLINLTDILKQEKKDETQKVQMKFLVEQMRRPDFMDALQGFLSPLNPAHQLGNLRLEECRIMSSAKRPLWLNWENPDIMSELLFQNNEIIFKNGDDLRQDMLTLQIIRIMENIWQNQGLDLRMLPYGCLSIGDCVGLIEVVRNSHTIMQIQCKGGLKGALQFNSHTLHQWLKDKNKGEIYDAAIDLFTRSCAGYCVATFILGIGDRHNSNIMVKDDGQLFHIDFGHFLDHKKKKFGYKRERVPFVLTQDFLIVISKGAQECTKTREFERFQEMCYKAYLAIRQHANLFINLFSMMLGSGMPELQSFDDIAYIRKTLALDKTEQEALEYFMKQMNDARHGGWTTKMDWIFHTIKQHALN
PI3-kinase p110-alpha/p85-alpha (Homo sapiens, UniProt P42336, E545K), sequence (P42336 whole entry E545K, looked up): as the sequence (P42336 whole entry H1047R, canonical isoform) above, with E545K, R1047H counted along it
PI3-kinase p110-alpha/p85-alpha (Homo sapiens, UniProt P42336), sequence (P27986 whole entry): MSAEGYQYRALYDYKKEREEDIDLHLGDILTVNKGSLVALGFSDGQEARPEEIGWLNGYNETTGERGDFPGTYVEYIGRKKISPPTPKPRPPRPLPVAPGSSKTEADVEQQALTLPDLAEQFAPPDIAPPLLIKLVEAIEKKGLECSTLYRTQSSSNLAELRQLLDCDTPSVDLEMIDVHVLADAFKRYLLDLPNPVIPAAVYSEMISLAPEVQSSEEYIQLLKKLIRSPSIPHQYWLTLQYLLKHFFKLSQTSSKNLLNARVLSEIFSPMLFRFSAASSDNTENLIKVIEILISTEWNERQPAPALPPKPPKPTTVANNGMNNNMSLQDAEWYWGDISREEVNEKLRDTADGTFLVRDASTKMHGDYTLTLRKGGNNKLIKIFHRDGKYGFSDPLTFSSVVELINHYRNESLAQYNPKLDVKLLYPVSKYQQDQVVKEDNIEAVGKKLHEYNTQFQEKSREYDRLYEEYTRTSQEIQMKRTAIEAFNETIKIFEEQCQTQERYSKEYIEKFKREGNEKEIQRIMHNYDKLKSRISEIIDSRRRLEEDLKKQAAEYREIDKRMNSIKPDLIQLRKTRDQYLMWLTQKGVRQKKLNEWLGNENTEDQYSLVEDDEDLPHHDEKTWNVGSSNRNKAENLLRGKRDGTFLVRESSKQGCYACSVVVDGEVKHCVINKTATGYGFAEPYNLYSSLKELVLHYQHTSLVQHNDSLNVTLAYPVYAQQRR
PI3-kinase p110-alpha/p85-alpha (Homo sapiens, UniProt P42336), sequence (P42336 whole entry): as the sequence (P42336 whole entry H1047R, canonical isoform) above, with R1047H counted along it
Voltage-gated inwardly rectifying potassium channel KCNH2, sequence (Q12809 whole entry): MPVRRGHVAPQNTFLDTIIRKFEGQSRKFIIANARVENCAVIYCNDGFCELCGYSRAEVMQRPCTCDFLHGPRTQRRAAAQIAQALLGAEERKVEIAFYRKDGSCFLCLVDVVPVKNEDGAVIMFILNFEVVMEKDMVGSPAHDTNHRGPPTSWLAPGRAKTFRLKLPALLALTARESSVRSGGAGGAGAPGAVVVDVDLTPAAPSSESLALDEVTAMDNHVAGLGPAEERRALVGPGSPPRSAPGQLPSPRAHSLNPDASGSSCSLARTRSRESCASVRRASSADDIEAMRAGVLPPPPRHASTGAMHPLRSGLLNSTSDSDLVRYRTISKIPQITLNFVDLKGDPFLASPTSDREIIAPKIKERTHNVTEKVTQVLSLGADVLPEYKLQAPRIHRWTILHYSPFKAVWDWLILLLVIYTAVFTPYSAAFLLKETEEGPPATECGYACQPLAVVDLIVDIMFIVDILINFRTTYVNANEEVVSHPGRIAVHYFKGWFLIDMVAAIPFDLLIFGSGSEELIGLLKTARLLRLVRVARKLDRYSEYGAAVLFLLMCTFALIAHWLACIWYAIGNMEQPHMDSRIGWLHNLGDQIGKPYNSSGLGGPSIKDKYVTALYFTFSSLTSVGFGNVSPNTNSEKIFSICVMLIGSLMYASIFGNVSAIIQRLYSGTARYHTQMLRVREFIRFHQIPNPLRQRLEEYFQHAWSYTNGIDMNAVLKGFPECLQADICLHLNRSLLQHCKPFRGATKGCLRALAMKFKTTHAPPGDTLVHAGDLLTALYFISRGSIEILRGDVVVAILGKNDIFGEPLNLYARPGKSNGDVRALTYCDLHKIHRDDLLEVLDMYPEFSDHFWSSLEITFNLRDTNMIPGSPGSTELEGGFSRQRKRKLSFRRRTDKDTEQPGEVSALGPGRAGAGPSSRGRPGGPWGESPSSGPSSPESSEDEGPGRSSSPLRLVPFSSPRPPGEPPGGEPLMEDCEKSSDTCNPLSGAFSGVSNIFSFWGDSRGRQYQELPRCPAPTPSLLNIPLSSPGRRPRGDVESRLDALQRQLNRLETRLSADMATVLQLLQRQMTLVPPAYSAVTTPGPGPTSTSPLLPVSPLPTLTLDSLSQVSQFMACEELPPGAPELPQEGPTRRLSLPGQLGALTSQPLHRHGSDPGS

As to `C[C@H]1COCCN1c1nc(-c2cnc(N)cc2F)cc(C2(S(C)(=O)=O)CC2)n1`, the CLint scaled in [1] is 40 to 140 mL/min/kg. Moreover, the 50% inhibitory concentration (IC50) in [2] was 15 nM; in data set [3], 11 nM; at Cytochrome P450 3A4 [5], greater than 10000 nM; in [6], greater than 30000 nM; in data set [7], 10 to 20 nM; on Cytochrome P450 3A4 [8], greater than 10000 nM. In addition, the time to peak (Tmax) in data set [4] worked out at 15 min. Also, the Activity with Mus musculus stood at 15%.
